Assay results taken from ChEMBL document CHEMBL1134562, “Fluorosulfonyl- and bis-(beta-chloroethyl)amino-phenylamino functionalized pyrazolo[4,3-e]1,2,4-triazolo[1,5-c]pyrimidine derivatives: irreversible antagonists at the human A3 adenosine receptor and molecular modeling studies” (J Med Chem, 2001).

Tests used:
[1] = target: T1, Adenosine receptor A3 (Homo sapiens) (UniProt P0DMS8); assay: Irreversible inhibition of […]-AB-MECA binding to human adenosine A3 receptor at 10 nM
T1 sequence (whole entry): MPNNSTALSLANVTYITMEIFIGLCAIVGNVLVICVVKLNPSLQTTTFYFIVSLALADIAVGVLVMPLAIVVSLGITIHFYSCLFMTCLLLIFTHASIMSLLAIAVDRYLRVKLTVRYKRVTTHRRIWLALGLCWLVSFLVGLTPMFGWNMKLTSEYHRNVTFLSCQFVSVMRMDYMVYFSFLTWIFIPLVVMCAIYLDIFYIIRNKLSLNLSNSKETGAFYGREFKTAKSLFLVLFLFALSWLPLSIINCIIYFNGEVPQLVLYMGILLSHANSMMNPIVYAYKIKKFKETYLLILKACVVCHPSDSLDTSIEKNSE
Procedure, shortened: (§1)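 Membranes from CHO cells stably expressing human A3 receptor, preincubated 1 h at room temperature with compound (DMSO ≤1%), then washed 9 times by centrifugation/resuspension in 50 mM Tris, 10 mM Mg2+, 1 mM EDTA pH 7.4 with 0.02% CHAPS; adenosine deaminase 3 units/mL throughout.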

[2] = target: T1, Adenosine receptor A3 (Homo sapiens); assay: Irreversible inhibition of […]-AB-MECA binding to human adenosine A3 receptor at 100 nM; procedure, shortened: as §1
[3] = target: T1, Adenosine receptor A3 (Homo sapiens); assay: Irreversible inhibition of […]-AB-MECA binding to human adenosine A3 receptor at 1 nM; procedure, shortened: as §1

| Compound | inhibition [1] | inhibition [2] | inhibition [3] |
| --- | --- | --- | --- |
| CCn1cc2c(nc(NC(=O)Nc3ccc(S(=O)(=O)F)cc3)n3nc(-c4ccco4)nc23)n1 | 30% | 65% | 4.1% |
| CCCCn1cc2c(nc(NC(=O)Nc3ccc(S(=O)(=O)F)cc3)n3nc(-c4ccco4)nc23)n1 | 40% | 73% | 31% |
| CCn1cc2c(nc(NC(=O)Nc3ccc(N(CCCl)CCCl)cc3)n3nc(-c4ccco4)nc23)n1 | 0% | 18% | 0% |
| CCCn1cc2c(nc(NC(=O)Nc3ccc(S(=O)(=O)F)cc3)n3nc(-c4ccco4)nc23)n1 | 70% | 79% | 47% |
| CCCn1cc2c(nc(NC(=O)Nc3ccc(N(CCCl)CCCl)cc3)n3nc(-c4ccco4)nc23)n1 | 11% | 16% | 7.8% |
| CCCCn1cc2c(nc(NC(=O)Nc3ccc(N(CCCl)CCCl)cc3)n3nc(-c4ccco4)nc23)n1 | 7% | 9% | 0% |
| Cn1cc2c(nc(NC(=O)Nc3ccc(N(CCCl)CCCl)cc3)n3nc(-c4ccco4)nc23)n1 | 11% | 22% | 0% |
